Data on four molecules can be found in article PMC10494472 (Saudi Pharmaceutical Journal : SPJ, 2023).

Common to all, as to assay type: biochemical
One assay addresses FAS from chicken liver (Gallus gallus, UniProt P12276). The assay can be described thus: FAS inhibition assay. In a few lines:
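Chicken liver FAS (10 µg) with test compound (10–200 µg/mL) in 100 mM potassium phosphate buffer containing 1 mM dithiothreitol, 1 mM EDTA, 10 µM malonyl-CoA, 3 µM acetyl-CoA and 35 µM NADPH. Activity was followed at 37 °C as the change in NADPH absorbance at 340 nm. The blank omitted the enzyme.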

A further assay concerns the target α-glucosidase (maltase) (Saccharomyces cerevisiae, UniProt P53341). The assay can be described thus: α-glucosidase inhibition assay.
For a further assay, the target named is XO (Bos taurus, UniProt P80457). The assay can be described thus: XO inhibition assay.
XO, sequence (P80457 whole entry): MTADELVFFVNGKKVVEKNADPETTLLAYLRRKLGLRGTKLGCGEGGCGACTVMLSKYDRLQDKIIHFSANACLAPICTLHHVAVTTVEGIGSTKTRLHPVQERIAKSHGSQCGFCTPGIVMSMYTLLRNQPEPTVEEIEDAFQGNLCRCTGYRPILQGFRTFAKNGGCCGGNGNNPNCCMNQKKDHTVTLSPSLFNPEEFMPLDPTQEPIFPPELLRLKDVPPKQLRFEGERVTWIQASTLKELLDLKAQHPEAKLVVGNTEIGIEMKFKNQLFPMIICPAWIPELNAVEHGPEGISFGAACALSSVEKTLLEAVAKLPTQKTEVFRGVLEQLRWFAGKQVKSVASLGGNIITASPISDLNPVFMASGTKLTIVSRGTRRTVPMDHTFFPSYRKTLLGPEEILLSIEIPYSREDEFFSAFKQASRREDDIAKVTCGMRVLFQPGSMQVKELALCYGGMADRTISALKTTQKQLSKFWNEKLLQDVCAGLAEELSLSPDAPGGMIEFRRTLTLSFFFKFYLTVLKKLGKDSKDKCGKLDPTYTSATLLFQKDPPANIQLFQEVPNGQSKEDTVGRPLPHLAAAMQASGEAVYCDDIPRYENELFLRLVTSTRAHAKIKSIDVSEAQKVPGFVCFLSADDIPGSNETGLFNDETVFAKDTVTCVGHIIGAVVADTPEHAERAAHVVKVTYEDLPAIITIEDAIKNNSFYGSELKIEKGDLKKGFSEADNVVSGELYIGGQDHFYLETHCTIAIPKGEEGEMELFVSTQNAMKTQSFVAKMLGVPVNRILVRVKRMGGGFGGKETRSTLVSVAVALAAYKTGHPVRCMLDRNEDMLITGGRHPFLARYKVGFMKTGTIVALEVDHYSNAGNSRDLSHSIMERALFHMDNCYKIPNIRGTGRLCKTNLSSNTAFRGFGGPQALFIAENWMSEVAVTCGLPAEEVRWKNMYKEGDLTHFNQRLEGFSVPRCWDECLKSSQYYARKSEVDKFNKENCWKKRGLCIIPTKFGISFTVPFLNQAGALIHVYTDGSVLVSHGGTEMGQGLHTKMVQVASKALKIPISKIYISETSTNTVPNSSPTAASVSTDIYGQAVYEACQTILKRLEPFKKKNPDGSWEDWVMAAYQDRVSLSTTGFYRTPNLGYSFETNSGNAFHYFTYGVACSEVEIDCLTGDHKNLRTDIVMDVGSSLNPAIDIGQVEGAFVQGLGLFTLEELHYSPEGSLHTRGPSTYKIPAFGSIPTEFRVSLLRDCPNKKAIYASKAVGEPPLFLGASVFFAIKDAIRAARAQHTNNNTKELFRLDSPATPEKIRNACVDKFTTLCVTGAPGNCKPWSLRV

pIC50: −log10 of the molar value.

FAS from chicken liver, sequence (P12276 whole entry): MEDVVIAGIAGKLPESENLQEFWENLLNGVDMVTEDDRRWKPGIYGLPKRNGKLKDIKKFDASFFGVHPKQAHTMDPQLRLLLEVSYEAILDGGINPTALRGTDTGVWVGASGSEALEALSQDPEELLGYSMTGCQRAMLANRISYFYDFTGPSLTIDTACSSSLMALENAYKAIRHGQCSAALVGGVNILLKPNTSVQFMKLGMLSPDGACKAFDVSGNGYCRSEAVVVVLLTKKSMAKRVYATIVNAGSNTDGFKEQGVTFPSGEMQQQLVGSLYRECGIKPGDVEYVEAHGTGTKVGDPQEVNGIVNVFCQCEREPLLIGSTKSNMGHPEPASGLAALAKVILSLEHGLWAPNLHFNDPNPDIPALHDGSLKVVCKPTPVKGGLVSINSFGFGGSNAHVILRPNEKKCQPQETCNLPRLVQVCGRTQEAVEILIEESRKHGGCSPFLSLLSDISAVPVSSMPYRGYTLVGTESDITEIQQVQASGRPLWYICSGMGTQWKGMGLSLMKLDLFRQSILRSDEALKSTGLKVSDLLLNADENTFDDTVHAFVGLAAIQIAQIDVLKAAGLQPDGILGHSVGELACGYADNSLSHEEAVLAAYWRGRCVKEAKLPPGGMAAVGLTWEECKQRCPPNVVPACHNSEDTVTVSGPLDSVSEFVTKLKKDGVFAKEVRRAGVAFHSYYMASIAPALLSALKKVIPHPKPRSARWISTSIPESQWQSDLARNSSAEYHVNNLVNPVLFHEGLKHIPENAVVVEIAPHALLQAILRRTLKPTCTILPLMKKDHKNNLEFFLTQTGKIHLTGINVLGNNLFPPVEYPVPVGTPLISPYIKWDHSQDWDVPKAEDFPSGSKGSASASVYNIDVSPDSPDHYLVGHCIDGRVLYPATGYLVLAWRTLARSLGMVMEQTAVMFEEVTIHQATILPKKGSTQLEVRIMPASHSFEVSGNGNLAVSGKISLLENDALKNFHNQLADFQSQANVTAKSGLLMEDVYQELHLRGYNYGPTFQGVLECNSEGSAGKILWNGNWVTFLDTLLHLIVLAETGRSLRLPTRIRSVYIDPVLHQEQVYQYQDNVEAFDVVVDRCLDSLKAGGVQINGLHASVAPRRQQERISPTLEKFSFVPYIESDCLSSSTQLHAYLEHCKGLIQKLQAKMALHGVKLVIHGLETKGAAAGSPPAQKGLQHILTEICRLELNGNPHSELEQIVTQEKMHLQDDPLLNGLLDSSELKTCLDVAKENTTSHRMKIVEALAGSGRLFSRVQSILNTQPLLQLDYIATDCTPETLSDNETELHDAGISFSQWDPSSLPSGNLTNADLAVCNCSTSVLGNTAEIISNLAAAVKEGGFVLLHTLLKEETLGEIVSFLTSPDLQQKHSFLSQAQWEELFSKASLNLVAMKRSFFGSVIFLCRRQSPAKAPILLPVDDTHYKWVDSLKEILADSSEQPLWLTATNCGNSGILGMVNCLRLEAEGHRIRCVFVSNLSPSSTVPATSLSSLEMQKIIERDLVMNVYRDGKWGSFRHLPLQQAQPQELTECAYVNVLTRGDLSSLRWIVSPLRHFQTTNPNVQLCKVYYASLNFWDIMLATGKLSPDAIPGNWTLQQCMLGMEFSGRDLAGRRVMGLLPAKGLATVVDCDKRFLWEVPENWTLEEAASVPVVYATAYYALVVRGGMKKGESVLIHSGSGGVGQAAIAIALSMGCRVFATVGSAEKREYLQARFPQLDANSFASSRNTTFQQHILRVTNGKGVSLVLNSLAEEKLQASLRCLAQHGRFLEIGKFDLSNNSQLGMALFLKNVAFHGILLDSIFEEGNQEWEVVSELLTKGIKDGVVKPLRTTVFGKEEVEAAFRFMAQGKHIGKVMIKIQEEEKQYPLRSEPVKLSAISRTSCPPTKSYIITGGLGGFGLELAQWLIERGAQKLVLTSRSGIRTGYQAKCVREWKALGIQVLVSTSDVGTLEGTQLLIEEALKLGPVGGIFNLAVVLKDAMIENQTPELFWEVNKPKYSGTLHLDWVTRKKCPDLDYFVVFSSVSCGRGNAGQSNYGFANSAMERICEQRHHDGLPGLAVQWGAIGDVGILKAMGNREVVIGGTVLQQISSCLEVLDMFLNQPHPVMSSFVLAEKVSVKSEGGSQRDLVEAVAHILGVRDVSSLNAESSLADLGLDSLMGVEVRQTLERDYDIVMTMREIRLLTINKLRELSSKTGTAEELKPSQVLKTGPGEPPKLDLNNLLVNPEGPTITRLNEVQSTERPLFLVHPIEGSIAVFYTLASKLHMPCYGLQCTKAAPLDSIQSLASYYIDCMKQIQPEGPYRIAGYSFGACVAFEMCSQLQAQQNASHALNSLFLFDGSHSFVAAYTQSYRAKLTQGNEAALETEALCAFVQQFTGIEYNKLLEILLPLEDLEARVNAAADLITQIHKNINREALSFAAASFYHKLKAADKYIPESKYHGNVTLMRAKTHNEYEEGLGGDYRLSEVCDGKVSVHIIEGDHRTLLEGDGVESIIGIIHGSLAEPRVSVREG
α-glucosidase (maltase), sequence (P53341 whole entry): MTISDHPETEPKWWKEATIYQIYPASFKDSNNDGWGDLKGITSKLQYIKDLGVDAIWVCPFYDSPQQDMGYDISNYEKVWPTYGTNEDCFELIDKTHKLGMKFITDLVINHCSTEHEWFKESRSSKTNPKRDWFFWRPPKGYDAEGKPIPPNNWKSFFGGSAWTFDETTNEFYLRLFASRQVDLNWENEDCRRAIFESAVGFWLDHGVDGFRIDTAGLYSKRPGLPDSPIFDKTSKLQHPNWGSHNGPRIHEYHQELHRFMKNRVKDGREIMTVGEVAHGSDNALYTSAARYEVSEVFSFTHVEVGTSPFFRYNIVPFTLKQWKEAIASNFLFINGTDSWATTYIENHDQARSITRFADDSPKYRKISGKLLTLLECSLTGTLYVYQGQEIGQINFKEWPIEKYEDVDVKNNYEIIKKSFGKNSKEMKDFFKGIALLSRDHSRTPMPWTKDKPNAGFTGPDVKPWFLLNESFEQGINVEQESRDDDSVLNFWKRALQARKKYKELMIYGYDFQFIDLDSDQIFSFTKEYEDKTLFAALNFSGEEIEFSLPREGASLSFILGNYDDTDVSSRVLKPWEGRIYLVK

One may read the pIC50 as −log10 of the IC50, conventionally taken in molar units. High values mean a small IC50, low ones a large IC50. Regarding `C=C(C)[C@@H]1CC[C@]2(C)CC[C@]3(C)[C@H](CC[C@@H]4[C@@]5(C)CC[C@H](O)C(C)(C)[C@@H]5CC[C@]43C)[C@@H]12` [Compound 1, lupeol], the pIC50 is 4.01 at FAS from chicken liver, 4.00 against α-glucosidase (maltase) and 3.96 against XO.
Consider `C=C(C)[C@@H]1CC[C@]2(CO)CC[C@]3(C)[C@H](CC[C@@H]4[C@@]5(C)CC[C@H](O)C(C)(C)[C@@H]5CC[C@]43C)[C@@H]12` [Compound 2, betulin], for which the pIC50 is 4.20 at FAS from chicken liver, 4.06 on α-glucosidase (maltase) and 4.16 against XO.
As for `COc1ccc(-c2cc(=O)c3c(O)cc(O)c(-c4cc(-c5cc(=O)c6c(O)cc(O)cc6o5)ccc4O)c3o2)cc1` [Compound 3, podocarpusflavone A], on FAS from chicken liver, the pIC50 was 4.36.
Turning to `O=c1cc(-c2ccc(O)c(-c3c(O)cc(O)c4c(=O)cc(-c5ccc(O)cc5)oc34)c2)oc2cc(O)cc(O)c12` [Compound 4, amentoflavone], the pIC50 is 4.12 against FAS from chicken liver and 4.03 on α-glucosidase (maltase).
